Type in all cases: functional
Assay [1] deals with Cavia porcellus. As to the kind of experiment: In vivo reversal activity versus ~90% block by rocuronium in guinea pig. The procedure, abridged:
(§1)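 Male Dunkin-Hartley guinea pigs (600-900 g), anaesthetized ip with pentobarbitone 10 mg/kg plus urethane 1000 mg/kg, tracheotomized and ventilated. Continuous iv rocuronium infusion (~10 nmol kg-1 min-1) was raised to a steady 85-90% block. Increasing iv doses of agent were given cumulatively. ED50 = 50% recovery versus preblock twitch, by regression. Mean ± SEM of at least two experiments, or one.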

Assay [2] concerns Cavia porcellus. As to the kind of experiment: In vivo reversal activity versus ~90% block by rocuronium in guinea pig, expressed as % of maximum reversal at 2.5 umol/kg conc. Summed up:
(§2)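 Male Dunkin-Hartley guinea pigs (600-900 g) anaesthetized ip with pentobarbitone 10 mg/kg plus urethane 1000 mg/kg, tracheotomized and artificially ventilated. Continuous iv rocuronium bromide infusion (~10 nmol kg-1 min-1) raised until steady-state twitch block of 85-90%. Increasing single iv doses of reversal agent given by a separate catheter. Max reversal is peak twitch recovery versus preblock height at highest dose tested; means ± SEM, n ≥ 2 or single experiment.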

For assay [3], the species on record is Mus musculus. As to the kind of experiment: In vitro reversal activity versus ~90% block by rocuronium in isolated mouse hemidiaphragm, expressed as effective conc.
The species entered for assay [4] is Mus musculus. As to the kind of experiment: In vitro reversal activity versus ~90% block by rocuronium in isolated mouse hemidiaphragm, expressed as % of maximum reversal at 12.6 uM conc.
Assay [5] has as its system Cavia porcellus. Description: In vivo reversal activity versus ~90% block by rocuronium in guinea pig, expressed as % of maximum reversal at 0.6 umol/kg conc. The procedure, abridged: as §1
For assay [6], the species on record is Mus musculus. Description: In vitro reversal activity versus ~90% block by rocuronium in isolated mouse hemidiaphragm, expressed as % of maximum reversal at 5.4 uM conc.
The species named for assay [7] is Mus musculus. Description: In vitro reversal activity versus ~90% block by rocuronium in isolated mouse hemidiaphragm, expressed as % of maximum reversal at 216 uM conc.
In assay [8] the test system is Cavia porcellus. As to the kind of experiment: In vivo reversal activity versus ~90% block by rocuronium in guinea pig, expressed as % of maximum reversal at 30.7 umol/kg conc. The procedure, abridged: as §2
The species entered for assay [9] is Mus musculus. As to the kind of experiment: In vitro reversal activity versus ~90% block by rocuronium in isolated mouse hemidiaphragm, expressed as % of maximum reversal at 18 uM conc.
In assay [10] the test system is Cavia porcellus. As to the kind of experiment: In vivo reversal activity versus ~90% block by rocuronium in guinea pig, expressed as % of maximum reversal at 3.9 umol/kg conc. Summed up: as §2
The subject of assay [11] is Cavia porcellus. Description: In vivo reversal activity versus ~90% block by rocuronium in guinea pig, expressed as % of maximum reversal at 12 umol/kg conc. The procedure, abridged: as §2
The species entered for assay [12] is Mus musculus. Description: In vitro reversal activity versus ~90% block by rocuronium in isolated mouse hemidiaphragm, expressed as % of maximum reversal at 144 uM conc.
For assay [13], the system named is Cavia porcellus. Description: In vivo reversal activity versus ~90% block by rocuronium in guinea pig, expressed as % of maximum reversal at 10 umol/kg conc. The procedure, abridged:
as §1

The species named for assay [14] is Mus musculus. Description: In vitro reversal activity versus ~90% block by rocuronium in isolated mouse hemidiaphragm, expressed as % of maximum reversal at 2.2 uM conc.
Assay [15] deals with Cavia porcellus. As to the kind of experiment: In vivo reversal activity versus ~90% block by rocuronium in guinea pig, expressed as % of maximum reversal at 1.4 umol/kg conc. Summed up: as §1
In assay [16] the test system is Cavia porcellus. As to the kind of experiment: In vivo reversal activity versus ~90% block by rocuronium in guinea pig, expressed as % of maximum reversal at 316 umol/kg conc. The procedure, abridged:
as §2

The species entered for assay [17] is Mus musculus. Description: In vitro reversal activity versus ~90% block by rocuronium in isolated mouse hemidiaphragm, expressed as % of maximum reversal at 360 uM conc.

For orientation: ED50 means the dose that gives a 50% effect, or the effect in half of the subjects. What is called pEC50 is −log10 of the EC50, conventionally taken in molar units.

pEC50: −log10 of the molar value.

As to `O=C([O-])CCCCCSCC1O[C@@H]2O[C@@H]3C(CSCCCCCC(=O)[O-])O[C@H](O[C@@H]4C(CSCCCCCC(=O)[O-])O[C@H](O[C@@H]5C(CSCCCCCC(=O)[O-])O[C@H](O[C@@H]6C(CSCCCCCC(=O)[O-])O[C@H](O[C@@H]7C(CSCCCCCC(=O)[O-])O[C@H](O[C@@H]8C(CSCCCCCC(=O)[O-])O[C@H](O[C@@H]9C(CSCCCCCC(=O)[O-])O[C@H](O[C@H]1C(O)C2O)C(O)C9O)C(O)C8O)C(O)C7O)C(O)C6O)C(O)C5O)C(O)C4O)C(O)C3O.[Na+].[Na+].[Na+].[Na+].[Na+].[Na+].[Na+].[Na+]` (some centres undefined), the ED50 with Cavia porcellus [1] was 0.74 µmol/kg. In addition, the results for the Max reversal in the assay with Cavia porcellus [2] and in the assay filed under Mus musculus [4] were 78.4% and 81.7%, respectively. In the assay filed under Mus musculus [3], the pEC50 was 5.15.
For `O=C([O-])CCC(=O)NCCSCC1O[C@@H]2O[C@@H]3C(CSCCNC(=O)CCC(=O)[O-])O[C@H](O[C@@H]4C(CSCCNC(=O)CCC(=O)[O-])O[C@H](O[C@@H]5C(CSCCNC(=O)CCC(=O)[O-])O[C@H](O[C@@H]6C(CSCCNC(=O)CCC(=O)[O-])O[C@H](O[C@@H]7C(CSCCNC(=O)CCC(=O)[O-])O[C@H](O[C@@H]8C(CSCCNC(=O)CCC(=O)[O-])O[C@H](O[C@@H]9C(CSCCNC(=O)CCC(=O)[O-])O[C@H](O[C@H]1C(O)C2O)C(O)C9O)C(O)C8O)C(O)C7O)C(O)C6O)C(O)C5O)C(O)C4O)C(O)C3O.[Na+].[Na+].[Na+].[Na+].[Na+].[Na+].[Na+].[Na+]` (some centres undefined), the ED50 in the assay on Cavia porcellus [1] came out at 0.07 µmol/kg. In addition, in the assay filed under Mus musculus [3], the pEC50 is 5.97. Moreover, the Max reversal with Cavia porcellus [5] amounted to 107.1%; in the assay listed under Mus musculus [6] it was 99.4%.
On to `O=C([O-])c1ccccc1SCC1O[C@@H]2O[C@@H]3C(CSc4ccccc4C(=O)[O-])O[C@H](O[C@@H]4C(CSc5ccccc5C(=O)[O-])O[C@H](O[C@@H]5C(CSc6ccccc6C(=O)[O-])O[C@H](O[C@@H]6C(CSc7ccccc7C(=O)[O-])O[C@H](O[C@@H]7C(CSc8ccccc8C(=O)[O-])O[C@H](O[C@@H]8C(CSc9ccccc9C(=O)[O-])O[C@H](O[C@@H]9C(CSc%10ccccc%10C(=O)[O-])O[C@H](O[C@H]1C(O)C2O)C(O)C9O)C(O)C8O)C(O)C7O)C(O)C6O)C(O)C5O)C(O)C4O)C(O)C3O.[Na+].[Na+].[Na+].[Na+].[Na+].[Na+].[Na+].[Na+]` (some centres undefined), for which the pEC50 in the assay listed under Mus musculus [3] is 3.64. Further, the Max reversal in the assay filed under Mus musculus [7] is reported as 42.3%.
Take `O=C([O-])Cc1ccc(SCC2O[C@@H]3O[C@@H]4C(CO)O[C@H](O[C@@H]5C(CO)O[C@H](O[C@@H]6C(CO)O[C@H](O[C@@H]7C(CO)O[C@H](O[C@@H]8C(CO)O[C@H](O[C@@H]9C(CO)O[C@H](O[C@@H]%10C(CO)O[C@H](O[C@H]2C(O)C3O)C(O)C%10O)C(O)C9O)C(O)C8O)C(O)C7O)C(O)C6O)C(O)C5O)C(O)C4O)cc1.[Na+]` (some centres undefined): in the assay with Cavia porcellus [1], the ED50 is 4.55 µmol/kg. In addition, the pEC50 in the assay listed under Mus musculus [3] is 4.46. In addition, the Max reversal in the assay with Cavia porcellus [8] came to 97.1%; in the assay filed under Mus musculus [9], 45%.
With `OCCCCSCC1O[C@@H]2O[C@@H]3C(CSCCCCO)O[C@H](O[C@@H]4C(CSCCCCO)O[C@H](O[C@@H]5C(CSCCCCO)O[C@H](O[C@@H]6C(CSCCCCO)O[C@H](O[C@@H]7C(CSCCCCO)O[C@H](O[C@@H]8C(CSCCCCO)O[C@H](O[C@@H]9C(CSCCCCO)O[C@H](O[C@H]1C(O)C2O)C(O)C9O)C(O)C8O)C(O)C7O)C(O)C6O)C(O)C5O)C(O)C4O)C(O)C3O` (some centres undefined), in the assay with Cavia porcellus [1], the ED50 came to 3.94 µmol/kg. For the same compound, the results for the Max reversal in the assay on Cavia porcellus [10] and in the assay filed under Mus musculus [9] were 52.8% and 78.9%, respectively. In addition, in the assay filed under Mus musculus [3], the pEC50 was 5.19.
Turning to `O=C([O-])CCSCC1O[C@@H]2O[C@@H]3C(CO)O[C@H](O[C@@H]4C(CO)O[C@H](O[C@@H]5C(CO)O[C@H](O[C@@H]6C(CO)O[C@H](O[C@@H]7C(CO)O[C@H](O[C@@H]8C(CO)O[C@H](O[C@@H]9C(CO)O[C@H](O[C@H]1C(O)C2O)C(O)C9O)C(O)C8O)C(O)C7O)C(O)C6O)C(O)C5O)C(O)C4O)C(O)C3O.[Na+]` (some centres undefined), the ED50 in the assay with Cavia porcellus [1] is 1.3 µmol/kg. The pEC50 in the assay filed under Mus musculus [3] is 4.76. The Max reversal in the assay with Cavia porcellus [11] is given as 100.6%; in the assay filed under Mus musculus [12], 94.5%.
Take `C[C@H](CSCC1O[C@@H]2O[C@@H]3C(CSC[C@H](C)C(=O)N4CCCC4C(=O)[O-])O[C@H](O[C@@H]4C(CSC[C@@H](C)C(=O)N5CCCC5C(=O)[O-])O[C@H](O[C@@H]5C(CSC[C@@H](C)C(=O)N6CCCC6C(=O)[O-])O[C@H](O[C@@H]6C(CSC[C@H](C)C(=O)N7CCCC7C(=O)[O-])O[C@H](O[C@@H]7C(CSC[C@@H](C)C(=O)N8CCCC8C(=O)[O-])O[C@H](O[C@@H]8C(CSC[C@H](C)C(=O)N9CCCC9C(=O)[O-])O[C@H](O[C@@H]9C(CSC[C@@H](C)C(=O)N%10CCCC%10C(=O)[O-])O[C@H](O[C@H]1C(O)C2O)C(O)C9O)C(O)C8O)C(O)C7O)C(O)C6O)C(O)C5O)C(O)C4O)C(O)C3O)C(=O)N1CCCC1C(=O)[O-].[Na+].[Na+].[Na+].[Na+].[Na+].[Na+].[Na+].[Na+]` (some centres undefined): the median effective dose (ED50) in the assay on Cavia porcellus [1] turned out to be 1.49 µmol/kg. The pEC50 in the assay listed under Mus musculus [3] was 4.47. Besides, the Max reversal with Cavia porcellus [13] is 103.6%; in the assay listed under Mus musculus [9], 35.7%.
For the compound `O=C([O-])c1ccc(SCC2O[C@@H]3O[C@@H]4C(CSc5ccc(C(=O)[O-])cc5)O[C@H](O[C@@H]5C(CSc6ccc(C(=O)[O-])cc6)O[C@H](O[C@@H]6C(CSc7ccc(C(=O)[O-])cc7)O[C@H](O[C@@H]7C(CSc8ccc(C(=O)[O-])cc8)O[C@H](O[C@@H]8C(CSc9ccc(C(=O)[O-])cc9)O[C@H](O[C@@H]9C(CSc%10ccc(C(=O)[O-])cc%10)O[C@H](O[C@@H]%10C(CSc%11ccc(C(=O)[O-])cc%11)O[C@H](O[C@H]2C(O)C3O)C(O)C%10O)C(O)C9O)C(O)C8O)C(O)C7O)C(O)C6O)C(O)C5O)C(O)C4O)cc1.[Na+].[Na+].[Na+].[Na+].[Na+].[Na+].[Na+].[Na+]` (some centres undefined), the ED50 in the assay on Cavia porcellus [1] stood at 0.12 µmol/kg. For the same compound, the Max reversal in the assay listed under Mus musculus [14] is listed as 97%; in the assay on Cavia porcellus [15] it was 97.6%. For the same compound, the pEC50 in the assay filed under Mus musculus [3] was 6.00.
In the case of `OC[C@H]1O[C@@H]2O[C@H]3[C@H](O)[C@@H](O)[C@@H](O[C@H]4[C@H](O)[C@@H](O)[C@@H](O[C@H]5[C@H](O)[C@@H](O)[C@@H](O[C@H]6[C@H](O)[C@@H](O)[C@@H](O[C@H]7[C@H](O)[C@@H](O)[C@@H](O[C@H]8[C@H](O)[C@@H](O)[C@@H](O[C@H]1[C@H](O)[C@H]2O)O[C@@H]8CO)O[C@@H]7CO)O[C@@H]6CO)O[C@@H]5CO)O[C@@H]4CO)O[C@@H]3CO` [BETADEX], the Max reversal came to 92.9% in the assay with Cavia porcellus [16] and 29% in the assay listed under Mus musculus [17]. In addition, the ED50 with Cavia porcellus [1] is 20 µmol/kg. Moreover, the pEC50 in the assay listed under Mus musculus [3] was below 3.44.

For the origin of these results see ChEMBL document CHEMBL1135836, “Cyclodextrin-derived host molecules as reversal agents for the neuromuscular blocker rocuronium bromide: synthesis and structure-activity relationships” (J Med Chem, 2002).
